The source made the active and inactive calls. The calls are words filed in the database; no cut-off is given here. Square brackets hold non-standard residues; d marks the D form. Peptide text beside a SMILES is read from it. * marks the point of attachment. X1 = CC[C@H](C)[C@@H](OC(=O)/C=C/c1ccccc1)C(=O)*; dNMeF = CN[C@H](Cc1ccccc1)C(=O)O; NMeL = CN[C@@H](CC(C)C)C(=O)O

Results on one molecule are retold here after ChEMBL document CHEMBL4138319, “Discovery, Synthesis, Pharmacological Profiling, and Biological Characterization of Brintonamides A-E, Novel Dual Protease and GPCR Modulators from a Marine Cyanobacterium” (J Med Chem, 2018).

Data set [1] deals with MDA-MB-231. The data set is described as follows: Antiproliferative activity against human MDA-MB-231 cells after 48 hrs by MTT assay. The class given is functional, cell-based. Conditions: Homo sapiens, MDA-MB-231, 48 h; read-out: IC50. Summed up:
(§1)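 MDA-MB-231 cells are grown in DMEM with 10% FBS and seeded at 10,000 cells/well for 24 h. Cells are then exposed to graded compound concentrations or DMSO for 48 h. Viability is measured by MTT.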
For orientation: Tetrazolium assays rely on reduction of a dye to a coloured formazan, in cell work by metabolically active cells.

Data set [2] addresses T1, Kallikrein-7 (Homo sapiens, UniProt P49862). The experiment in a line: Inhibition of kallikrein 7 (unknown origin) by fluorescence assay. The essentials:
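Protease panel screen: 10-dose titrations, 3-fold serial dilution from 100 μM, singlet. Protease activity is followed as the time-course rise in fluorescence from a labeled peptide substrate, and the initial linear slope (signal/min) is analysed.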
Target sequence in this assay (P49862 whole entry): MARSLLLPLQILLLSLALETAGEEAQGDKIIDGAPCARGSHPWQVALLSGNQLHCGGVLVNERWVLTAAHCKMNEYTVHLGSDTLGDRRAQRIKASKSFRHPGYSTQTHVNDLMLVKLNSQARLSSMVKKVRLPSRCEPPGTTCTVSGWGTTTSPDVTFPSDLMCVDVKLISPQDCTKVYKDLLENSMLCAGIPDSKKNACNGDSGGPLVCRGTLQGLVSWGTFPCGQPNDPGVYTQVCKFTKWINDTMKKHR

The target of data set [3] is T2, Chymase (Homo sapiens, UniProt P23946).
T2 sequence (P23946 whole entry): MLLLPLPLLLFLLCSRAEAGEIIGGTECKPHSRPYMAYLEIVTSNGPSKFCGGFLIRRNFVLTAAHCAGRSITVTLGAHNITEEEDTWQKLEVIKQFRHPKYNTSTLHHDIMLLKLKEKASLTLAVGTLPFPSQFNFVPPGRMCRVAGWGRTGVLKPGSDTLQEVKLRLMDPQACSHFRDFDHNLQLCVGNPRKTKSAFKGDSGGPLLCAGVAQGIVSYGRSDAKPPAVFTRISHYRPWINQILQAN
The data set is described as follows: Inhibition of chymase (unknown origin) by fluorescence assay. Summed up: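 Activity followed as a time course of rising fluorescence from a fluorescently labelled peptide substrate. The initial linear slope (signal/min) was used.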

Data set [4] concerns the target T1, Kallikrein-7. The data set is described as follows: Inhibition of kallikrein 7-mediated Dsg-2 shedding in human MDA-MB-468 cells at 0.01 to 10 uM incubated for 48 hrs by ELISA. The class given is cell-based.
Target sequence in this assay (P49862 30-253 limits assumed): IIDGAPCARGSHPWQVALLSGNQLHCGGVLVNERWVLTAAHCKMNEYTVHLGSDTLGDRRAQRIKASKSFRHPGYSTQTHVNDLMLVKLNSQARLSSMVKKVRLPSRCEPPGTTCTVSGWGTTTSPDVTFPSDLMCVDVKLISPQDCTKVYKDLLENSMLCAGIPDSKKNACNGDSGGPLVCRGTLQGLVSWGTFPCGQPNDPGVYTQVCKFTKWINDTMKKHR
In data set [5] the target is T3, C-C chemokine receptor type 10 (Homo sapiens) (UniProt P46092).
T3 sequence (whole entry): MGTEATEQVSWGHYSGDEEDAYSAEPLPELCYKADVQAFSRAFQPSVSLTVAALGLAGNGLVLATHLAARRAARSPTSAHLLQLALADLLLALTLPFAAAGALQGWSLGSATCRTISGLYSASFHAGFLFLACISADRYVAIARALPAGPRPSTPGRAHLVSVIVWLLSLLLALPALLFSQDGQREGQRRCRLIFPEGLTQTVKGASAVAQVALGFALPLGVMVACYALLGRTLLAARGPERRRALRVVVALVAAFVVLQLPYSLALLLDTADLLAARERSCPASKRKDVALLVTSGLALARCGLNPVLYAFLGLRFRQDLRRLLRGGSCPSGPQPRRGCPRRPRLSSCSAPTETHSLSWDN
The experiment in a line: Antagonist activity at human CCR10 expressed in human U2OS cells assessed as inhibition of CCL27-induced beta-arrestin recruitment at 10 uM pre-incubated for 30 mins before CCL27 stimulation for 90 or 180 mins by chemiluminescence method. The class given is functional, cell-based. More on the design: scale not given: the % may be the effect or the level left. (In general: Recruitment of arrestin is a read-out of receptor activation apart from second messengers.)

Data set [6] deals with T4, Oxytocin receptor (Homo sapiens) (UniProt P30559).
T4 sequence (whole entry): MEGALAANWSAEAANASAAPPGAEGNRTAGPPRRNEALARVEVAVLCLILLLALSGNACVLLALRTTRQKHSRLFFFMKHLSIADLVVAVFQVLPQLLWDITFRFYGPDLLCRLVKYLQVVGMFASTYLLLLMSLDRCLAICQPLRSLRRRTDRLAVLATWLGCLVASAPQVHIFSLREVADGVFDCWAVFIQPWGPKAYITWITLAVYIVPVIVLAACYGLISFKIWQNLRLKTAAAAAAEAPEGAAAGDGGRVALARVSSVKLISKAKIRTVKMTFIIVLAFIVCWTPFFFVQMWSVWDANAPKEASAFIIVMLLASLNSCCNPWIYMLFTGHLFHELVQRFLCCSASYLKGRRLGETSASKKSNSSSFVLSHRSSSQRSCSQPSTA
The data set is described as follows: Antagonist activity at human OXTR expressed in CHOK1 cells assessed as oxytocin-induced beta-arrestin recruitment at 10 uM pre-incubated for 30 mins before oxytocin stimulation for 90 or 180 mins by chemiluminescence method. The format is functional, cell-based. Also on record: scale not given: the % may be the effect or the level left.

The target in data set [7] is T5, Substance-K receptor (Homo sapiens) (UniProt P21452).
T5 sequence (whole entry): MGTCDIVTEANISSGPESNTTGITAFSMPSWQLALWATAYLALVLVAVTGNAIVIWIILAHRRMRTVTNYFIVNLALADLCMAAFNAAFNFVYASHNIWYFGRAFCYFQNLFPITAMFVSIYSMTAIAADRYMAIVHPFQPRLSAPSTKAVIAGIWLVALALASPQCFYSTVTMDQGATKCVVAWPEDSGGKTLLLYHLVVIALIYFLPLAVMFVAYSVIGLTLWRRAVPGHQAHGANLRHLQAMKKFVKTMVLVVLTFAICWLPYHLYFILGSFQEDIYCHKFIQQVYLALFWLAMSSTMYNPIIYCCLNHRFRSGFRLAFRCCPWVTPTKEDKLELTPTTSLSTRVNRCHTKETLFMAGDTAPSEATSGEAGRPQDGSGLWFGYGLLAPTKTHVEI
The data set is described as follows: Antagonist activity at human TACR2 expressed in CHOK1 cells assessed as substance P-induced beta-arrestin recruitment at 10 uM pre-incubated for 30 mins before substance P stimulation for 90 or 180 mins by chemiluminescence method. The format is functional, cell-based. More on the design: scale not given: the % may be the effect or the level left.

Data set [8] addresses T6, C-C chemokine receptor type 10 (Homo sapiens, UniProt P46092).
T6 sequence (P46092 whole entry): T3 sequence (whole entry)
The experiment in a line: Antagonist activity at human CCR10 expressed in human U2OS cells assessed as inhibition of CCL27-induced beta-arrestin recruitment pre-incubated for 30 mins before CCL27 stimulation for 90 or 180 mins by chemiluminescence method. The format is functional, cell-based. Summed up:
(§2)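 PathHunter β-arrestin complementation assay, antagonist mode. Cells co-express ProLink-tagged GPCR and enzyme-acceptor-tagged β-arrestin and are pre-incubated with sample for 30 min at 37 °C or room temperature. Dose-response: 10 points, 3-fold dilutions from 20 μM, in duplicate.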

The target in data set [9] is T7, Substance-K receptor (Homo sapiens, UniProt P21452).
T7 sequence (P21452 whole entry): T5 sequence (whole entry)
The data set is described as follows: Antagonist activity at human TACR2 expressed in CHOK1 cells assessed as substance P-induced beta-arrestin recruitment pre-incubated for 30 mins before substance P stimulation for 90 or 180 mins by chemiluminescence method. The format is functional, cell-based. Summed up: as §2

Data set [10] has as its system MDA-MB-231. The data set is described as follows: Toxicity in human MDA-MB-231 cells assessed as inhibition of proliferation after 48 hrs by MTT assay. The class given is cell-based. Conditions: mda-mb-231, 48 h. Summed up:
as §1

For orientation: IC50 means the concentration at which inhibition is half-maximal. For the molecule `CC[C@H](C)[C@@H](OC(=O)/C=C/c1ccccc1)C(=O)N1CCC[C@H]1C(=O)NCC(=O)N(C)[C@@H](CC(C)C)C(=O)N[C@@H](C)C(=O)N(C)[C@H](Cc1ccccc1)C(=O)N1CCC[C@H]1C(=O)OC` (X1-PG[NMeL]A[dNMeF]P-OMe), the IC50 in data set [1] is 16.7 µM; in data set [2] it was 18.9 µM; in data set [3] it was 23.2 µM; in [8] it was 0.44 µM; in [9] it was 1.79 µM. Moreover, the inhibition result in data set [4] is “inactive”. In addition, the Activity is 98% in data set [5], 76% in data set [6], 97% in [7] and “Non-Toxic” in data set [10].
